Hits are enriched below; roughly 3.5% of the tested compounds scored in any of these assays.
MrgX1 ag: activates human MrgX1 receptor signaling. Q96LB2. MrgX1-HEK293 cells, Fluo-4 calcium fluorescence, agonist mode; active compounds read high. B-score at 10 µM. 0.44% of 310,000 active. AID 588627;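 active = calcium response B-score plate-corrected fluorescence ratio at least 3 library SD, with starting fluorescence B-score inside 5 SD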
Target sequence (Q96LB2 whole entry, looked up): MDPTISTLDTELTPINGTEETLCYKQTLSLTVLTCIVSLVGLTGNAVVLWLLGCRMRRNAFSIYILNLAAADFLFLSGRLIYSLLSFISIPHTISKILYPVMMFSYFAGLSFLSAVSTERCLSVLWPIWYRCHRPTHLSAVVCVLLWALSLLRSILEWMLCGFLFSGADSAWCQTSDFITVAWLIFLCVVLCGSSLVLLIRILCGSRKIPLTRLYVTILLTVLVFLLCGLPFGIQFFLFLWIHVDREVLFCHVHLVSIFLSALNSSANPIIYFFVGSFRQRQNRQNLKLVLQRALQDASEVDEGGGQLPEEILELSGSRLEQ
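System – MrgX1-expressing HEK293 cells · Incubation – cells plated overnight, dye loaded 0.5 h 37 °C, 0.5 h room temperature · Technique – kinetic Fluo-4 NW fluorescence of intracellular calcium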
MrgX1 allo act: human MrgX1 positive allosteric modulation, primary screen. MrgX1-HEK293, Fluo-4 calcium flux, FDSS; active compounds read high. 0.63% of 310,000 active. Q96LB2. B-score at 10 µM;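 active = plate-corrected calcium response at least 3 library SD above typical, normal starting fluorescence, not activating the receptor alone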;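 also: compound read alongside a low EC10 to EC30 dose of BAM8-22 agonist; peak minus trough fluorescence over baseline measured at the second addition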
MrgX1 antag: human MrgX1 receptor antagonism, primary screen; Q96LB2; MRGX1-HEK293 calcium flux, Fluo-4, BAM8-22 antagonism; active compounds read low; B-score at 10 µM; 1.3% of 310,000 active;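 active = calcium-response B-score plate-corrected more than 3 library SD below zero, starting fluorescence within 5 deviations, no agonist response on first addition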;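 also: peak minus trough fluorescence over baseline after final BAM8-22 challenge near maximal dose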
RGS4 block: human RGS4 inhibition; HEK293 M3R/RGS4 inducible, Fluo-4 calcium flux; active compounds read high; triggered by carbachol at its EC20; B-score at 10 µM; 0.45% of 310,000 active;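 active = B-score, a plate-corrected calcium signal, over three deviations above library mean, with baseline fluorescence within five deviations of library mean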;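 also: RGS4 expression induced by doxycycline in cells with stable M3 receptor; B-score is computed from the integrated fluorescence ratio over baseline after carbachol; higher B-score means a larger calcium signal and so more RGS4 inhibition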
Target sequence (P49798 whole entry, looked up): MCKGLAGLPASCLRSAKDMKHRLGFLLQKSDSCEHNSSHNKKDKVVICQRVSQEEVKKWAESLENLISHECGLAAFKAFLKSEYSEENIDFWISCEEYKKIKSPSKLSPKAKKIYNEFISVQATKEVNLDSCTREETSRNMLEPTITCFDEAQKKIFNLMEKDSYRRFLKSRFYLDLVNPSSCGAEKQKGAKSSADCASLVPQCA
RGS4 act: potentiators or activators of RGS4; HEK293 M3R/inducible RGS4, carbachol calcium flux Fluo4; active compounds read low; B-score at 10 µM; 0.92% of 310,000 active; AID 463111;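 active = B-score of the integrated calcium signal more than 4 SD below the library mean, with starting fluorescence not abnormally high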;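 also: negative B-score means reduced calcium response which marks RGS4 activation or potentiation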
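System: HEK293 FlpIn-TREx cells, stable M3R, doxycycline-inducible RGS4. Timing: overnight RGS4 induction, 30 min dye load 37 °C, 20 min compound RT. Also added: carbachol, ECmax concentration. Measured by: Fluo4 fluorescence kinetic imaging of calcium. Evaluation: integrated calcium ratio converted to B score.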
RGS4 inh valid: RGS4 inhibitor validation; shares compounds with RGS4 block; HEK293 M3R/RGS4, carbachol calcium Fluo-4 fluorescence; carbachol added at its EC20; 0 = buffer wells, 100 = carbachol control; calcium response, % at 10 µM; 65% of 1,700 active; AID 492999;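 active = duplicate-averaged calcium response above the buffer-only control mean plus 5 SD of those controls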;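 also: integrated fluorescence ratio F max minus min over baseline F0; higher response in RGS4-induced cells means RGS4 inhibition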
M3R Ca ctr: checks RGS4 inhibitor effects in non-induced HEK293 M3R cells; shares compounds with RGS4 block; AID 493000; 20% of 1,900 active; activity (percent), % at 10 µM; carbachol calcium Fluo-4; submaximal (EC20) carbachol stimulus; buffer wells 0%, carbachol control wells 100%; call rule not given here;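 also: RGS4 induction absent so cells express M3R without RGS4; higher means more calcium signal and flags a non-specific hit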
M3R basal Ca ctr: signal in non-induced cells without carbachol, RGS4 inhibitor counter-screen; shares compounds with RGS4 block; HEK293 M3R/RGS4 non-induced, Fluo-4 calcium, no carbachol; normalised: buffer wells 0%, carbachol wells 100%; calcium response (agonist-mode artifact), % at 10 µM; 22% of 1,900 active;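 active = duplicate-averaged calcium rise in uninduced cells above buffer wells' mean plus 5 SD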
Each line names hits and unclear results; the compound was inactive in the other large screens (follow-up assays come after a bar, where shown).

O=C1NC(=O)N(c2ccc3c(c2)OCO3)C(=O)/C1=C/c1ccsc1	none
CCCN1CCCC(C(=O)c2cc(C)c(OC)c(C)c2)C1 (stereo not given)	none
CC(C)COC(=O)c1ccccc1C(=O)OCC(C)C	none
Cc1cc([N+](=O)[O-])c(Cl)cc1NC(=O)C(C)C	none
O=C(N/N=C/c1c(O)n(CCc2ccccc2)c(=O)[nH]c1=O)c1ccccc1	MrgX1 antag -5.4 | RGS4 inh valid inactive | M3R Ca ctr inactive | M3R basal Ca ctr 7.5%
CN1C(=O)/C(=C\c2ccc(Br)s2)C(=O)NC1=S	RGS4 block 19 | RGS4 inh valid 5.5% | M3R Ca ctr inactive | M3R basal Ca ctr inactive
Clc1ccccc1CN1CCN(c2ccccc2)CC1	none
CNCC(=O)c1ccccc1	none
O=C1NC(=O)C(=Cc2ccc3c(c2)OCO3)C(=O)N1	none
Cc1cccc(-n2c(O)c(/C=C/C=Nc3ccccc3)c(=O)[nH]c2=O)c1	none
CN1CC(C(=O)c2cccc(C(F)(F)F)c2)C(c2ccc(Cl)cc2)C1 (stereo not given)	none
O=c1[nH]c(=O)n(-c2ccc(F)cc2)c(O)c1/C=C1\C=Nc2ccccc21	none
CCCCOc1ccc(CN2CCN(CCO)CC2)cc1	none
CN(C)S(=O)(=O)c1cccc(C(=O)N2CCC(C(=O)O)(c3ccccc3)CC2)c1	none
Cc1ccc(N2C(=O)NC(=O)/C(=C/c3cnn(-c4ccc(C)cc4)c3)C2=O)cc1	RGS4 block 4.8 | RGS4 inh valid 10% | M3R Ca ctr inactive | M3R basal Ca ctr inactive
COC(=O)C1=C(c2ccc(S(C)(=O)=O)cc2)C[C@@H]2CC[C@H]1N2C(=O)NCCCOC(C)C	none
O=C(Cn1nc(-c2ccccc2)ccc1=O)N1CCC2(CC1)OCCO2	none
Cc1ccc(Sc2ccc(C=C3C(=O)N(C)C(=O)N(C)C3=O)o2)cc1	none | RGS4 inh valid inactive | M3R Ca ctr inactive | M3R basal Ca ctr 80%
O=C1NC(=O)N(c2ccc3c(c2)OCO3)C(=O)/C1=C/c1cccs1	RGS4 block 13 | RGS4 inh valid 18% | M3R Ca ctr 34% | M3R basal Ca ctr inactive
O=c1oc2ccccc2c(O)c1C(c1ccc([N+](=O)[O-])cc1)c1c(O)c2ccccc2oc1=O	RGS4 block 4.9 (no result: MrgX1 ag, MrgX1 allo act, MrgX1 antag) | RGS4 inh valid 30% | M3R Ca ctr inactive | M3R basal Ca ctr inactive
CN1C(=O)C(=Cc2ccc(Sc3ccccc3)o2)C(=O)N(C)C1=S	none | RGS4 inh valid inactive | M3R Ca ctr inactive | M3R basal Ca ctr 8.5%
Cc1cccc(N2C(=O)NC(=O)/C(=C\C=C\c3ccco3)C2=O)c1	MrgX1 ag 57, RGS4 block 17 | RGS4 inh valid 49% | M3R Ca ctr 64% | M3R basal Ca ctr 88%
O=c1[nH]c(=O)n(CCC2=CCCCC2)c(O)c1/C=N/Nc1cccc2ccccc12	RGS4 block 5.7 | RGS4 inh valid 9.0% | M3R Ca ctr inactive | M3R basal Ca ctr inactive
O=C(N/N=C/c1c(O)n(Cc2ccc(F)cc2)c(=O)[nH]c1=O)c1ccccc1	none | M3R Ca ctr inactive | M3R basal Ca ctr inactive
COc1ccc(CN2CCCC(C(=O)c3cccc(Cl)c3)C2)cc1 (stereo not given)	none
C=CCn1c(O)c(/C=N/NC(=O)c2ccncc2)c(=O)[nH]c1=O	none
CN1C(=O)C(=Cc2ccc(Sc3ccccc3)o2)C(=O)N(C)C1=O	RGS4 block 27 | RGS4 inh valid 23% | M3R Ca ctr inactive | M3R basal Ca ctr 210%
CN1CCc2cc(O)cc3c2[C@H]1Cc1ccc(O)c(O)c1-3	RGS4 block 7.3 | RGS4 inh valid 30% | M3R Ca ctr inactive | M3R basal Ca ctr inactive
NC(=O)c1ccc(N=Nc2c(O)[nH]c(=O)[nH]c2=O)cc1	none
O=C1/C(=C\c2ccncc2)N2CCC1CC2	none
CN1C(=O)C(=Cc2ccc(-c3cccc(Cl)c3)o2)C(=O)N(C)C1=O	RGS4 block 5 | RGS4 inh valid 22% | M3R Ca ctr 34% | M3R basal Ca ctr 52%
COc1ccc(OC)c(N2C(=O)NC(=O)/C(=C/c3ccc([N+](=O)[O-])s3)C2=O)c1	RGS4 block 5.8 | RGS4 inh valid 15% | M3R Ca ctr inactive | M3R basal Ca ctr inactive
CCOC(=O)C1(CCc2ccccc2)CCN(Cc2csc(C(C)=O)c2)CC1	none
Cc1ccc(/C=C2\C(=O)NC(=S)N(c3cccc(F)c3)C2=O)o1	RGS4 block 16 | RGS4 inh valid 34% | M3R Ca ctr inactive | M3R basal Ca ctr inactive
Cc1cc(OC(=O)c2ccco2)c2c3c(c(=O)oc2c1)CCCC3	none
Nc1c(C(=O)NCc2ccco2)c2nc3ccccc3nc2n1CCN1CCCCC1	none | RGS4 inh valid inactive | M3R Ca ctr inactive | M3R basal Ca ctr 12%
CN1C(=O)C(=Cc2coc3ccccc3c2=O)C(=O)N(C)C1=O	none
N#CC12CNCC1CN=N2 (stereo not given)	none
C=C(CC1CC(O)[C@]2(C)OC3CC4OC5C[C@]6(C)O[C@]7(C)CCC8OC9C[C@]%10(C)OC%11C(C)=CC(=O)OC%11CC%10OC9C[C@@H](C)C8OC7CC6O[C@]5(C)C/C=C\C4OC3CC2O1)C(=O)O (stereo not given in full)	none | RGS4 inh valid inactive | M3R Ca ctr inactive | M3R basal Ca ctr inactive
CN1C(=O)/C(=C\c2ccc(N3CCCCCC3)cc2)C(=O)NC1=S	none
CN1C(=O)NC(=O)/C(=C/c2ccc([N+](=O)[O-])s2)C1=O	RGS4 block 7.2 | RGS4 inh valid 14% | M3R Ca ctr inactive | M3R basal Ca ctr inactive
Cc1cccc(NP(C)(=O)c2nc3c(s2)CCCC3)c1 (stereo not given)	none
CCOc1ccc(N2C(=O)/C(=C\c3cccs3)C(=O)NC2=S)cc1	none | M3R Ca ctr inactive | M3R basal Ca ctr inactive
O=C1/C(=C\c2ccc(Cl)c(Cl)c2)N2CCC1CC2	RGS4 block 21 | RGS4 inh valid 16% | M3R Ca ctr inactive | M3R basal Ca ctr inactive
O=C(N/N=C/c1c(O)n(Cc2ccccc2)c(=O)[nH]c1=O)c1ccncc1	none | M3R Ca ctr 34% | M3R basal Ca ctr inactive
CCOC(=O)C1CCN(Cc2ccc(Cl)nc2)CC1	RGS4 block 5.5 | RGS4 inh valid 9.5% | M3R Ca ctr 30% | M3R basal Ca ctr inactive
Cc1cccc(-n2c(-c3ccccc3)nc3ccccc3c2=O)n1	none
Fc1c(F)c(F)c(N2CCNCC2)c(F)c1F	none
